Laboratory results published in ChEMBL document CHEMBL3864121, “Development of ebsulfur analogues as potent antibacterials against methicillin-resistant Staphylococcus aureus” (Bioorg Med Chem, 2016).
≈ marks a conversion by molar mass, not a printed value. Calls of active or inactive are those of the source. The calls are words filed in the database; no cut-off is given here.

Each compound was assayed on Staphylococcus aureus (assay: Antibacterial activity against methicillin-sensitive Staphylococcus aureus ATCC 6538 measured after overnight incubation by broth double-dilution method). Conditions: not given.
Assay type: functional
Method in brief: (§1)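 MIC by broth double-dilution in liquid Mueller-Hinton medium. Values are reported in µg/mL.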
Work on `CCCCCCn1sc2ccccc2c1=O` yielded an MIC of 7.8 µg/mL (≈ 33.1 µM).

Each compound was assayed on Staphylococcus aureus (assay: Antibacterial activity against methicillin-sensitive Staphylococcus aureus ATCC 25923 measured after overnight incubation by broth double-dilution method). Conditions: not given.
Assay type: functional
Method in brief: as §1
Compound `CCCCCCn1sc2ccccc2c1=O` has an MIC of 3.9 µg/mL (≈ 16.6 µM).

These compounds were tested on Staphylococcus aureus (assay: Antibacterial activity against methicillin-sensitive Staphylococcus aureus ATCC 29213 measured after overnight incubation by broth double-dilution method). Conditions: not given.
Assay type: functional
Method in brief: as §1
With `CCCCCCn1sc2ccccc2c1=O` the MIC was 3.9 µg/mL (≈ 16.6 µM).

These compounds were tested on Staphylococcus aureus (assay: Antibacterial activity against methicillin-resistant Staphylococcus aureus ATCC 33591 measured after overnight incubation by broth double-dilution method). Conditions: not given.
Assay type: functional
Method in brief: as §1
`CCCCCCn1sc2ccccc2c1=O` showed an MIC of 2 µg/mL (≈ 8.5 µM).

These compounds were tested on Staphylococcus aureus (assay: Antibacterial activity against methicillin-resistant Staphylococcus aureus 1 measured after overnight incubation by broth double-dilution method). Conditions: not given.
Assay type: functional
Method in brief: as §1
`CCCCCCn1sc2ccccc2c1=O` showed an MIC of 2 µg/mL (≈ 8.5 µM).

The compounds below were run on Staphylococcus aureus (assay: Antibacterial activity against methicillin-resistant Staphylococcus aureus 2 measured after overnight incubation by broth double-dilution method). Conditions: not given.
Assay type: functional
Method in brief: as §1
With `CCCCCCn1sc2ccccc2c1=O` the MIC was 3.9 µg/mL (≈ 16.6 µM).

These compounds were tested on Staphylococcus aureus (assay: Antibacterial activity against methicillin-resistant Staphylococcus aureus BRS3 measured after overnight incubation by broth double-dilution method). Conditions: not given.
Assay type: functional
Method in brief: as §1
`CCCCCCn1sc2ccccc2c1=O` gave an MIC of 3.9 µg/mL (≈ 16.6 µM).

Each compound was assayed on Staphylococcus aureus (assay: Antibacterial activity against methicillin-resistant Staphylococcus aureus C1 measured after overnight incubation by broth double-dilution method). Conditions: not given.
Assay type: functional
Method in brief: as §1
`CCCCCCn1sc2ccccc2c1=O` showed an MIC of 3.9 µg/mL (≈ 16.6 µM).

What follows are compounds tested on Staphylococcus aureus (assay: Antibacterial activity against methicillin-resistant Staphylococcus aureus C2 measured after overnight incubation by broth double-dilution method). Conditions: not given.
Assay type: functional
Method in brief: as §1
For `CCCCCCn1sc2ccccc2c1=O`, the MIC was 3.9 µg/mL (≈ 16.6 µM).

These compounds were tested on Staphylococcus aureus (assay: Antibacterial activity against methicillin-resistant Staphylococcus aureus C7 measured after overnight incubation by broth double-dilution method). Conditions: not given.
Assay type: functional
Method in brief: as §1
Compound `CCCCCCn1sc2ccccc2c1=O` has an MIC of 3.9 µg/mL (≈ 16.6 µM).

What follows are compounds tested on Staphylococcus aureus (assay: Antibacterial activity against methicillin-resistant Staphylococcus aureus C14 measured after overnight incubation by broth double-dilution method). Conditions: not given.
Assay type: functional
Method in brief: as §1
`CCCCCCn1sc2ccccc2c1=O` showed an MIC of 3.9 µg/mL (≈ 16.6 µM).

The compounds below were run on Staphylococcus aureus (assay: Antibacterial activity against methicillin-resistant Staphylococcus aureus C16 measured after overnight incubation by broth double-dilution method). Conditions: not given.
Assay type: functional
Method in brief: as §1
Work on `CCCCCCn1sc2ccccc2c1=O` yielded an MIC of 7.8 µg/mL (≈ 33.1 µM).

Each compound was assayed on Staphylococcus aureus (assay: Antibacterial activity against methicillin-resistant Staphylococcus aureus C19 measured after overnight incubation by broth double-dilution method). Conditions: not given.
Assay type: functional
Method in brief: as §1
Work on `CCCCCCn1sc2ccccc2c1=O` yielded an MIC of 2 µg/mL (≈ 8.5 µM).

These compounds were tested on Staphylococcus aureus (assay: Antibacterial activity against methicillin-resistant Staphylococcus aureus G1 measured after overnight incubation by broth double-dilution method). Conditions: not given.
Assay type: functional
Method in brief: as §1
In the case of `CCCCCCn1sc2ccccc2c1=O`, the MIC is reported as 0.5 µg/mL (≈ 2.12 µM).

What follows are compounds tested on Staphylococcus aureus (assay: Antibacterial activity against methicillin-resistant Staphylococcus aureus G6 measured after overnight incubation by broth double-dilution method). Conditions: not given.
Assay type: functional
Method in brief: as §1
`CCCCCCn1sc2ccccc2c1=O` showed an MIC of 3.9 µg/mL (≈ 16.6 µM).

The compounds below were run on Staphylococcus aureus (assay: Antibacterial activity against methicillin-resistant Staphylococcus aureus G12 measured after overnight incubation by broth double-dilution method). Conditions: not given.
Assay type: functional
Method in brief: as §1
Compound `CCCCCCn1sc2ccccc2c1=O` has an MIC of 2 µg/mL (≈ 8.5 µM).

What follows are compounds tested on Staphylococcus aureus (assay: Antibacterial activity against methicillin-resistant Staphylococcus aureus G14 measured after overnight incubation by broth double-dilution method). Conditions: not given.
Assay type: functional
Method in brief: as §1
`CCCCCCn1sc2ccccc2c1=O` showed an MIC of 2 µg/mL (≈ 8.5 µM).

The compounds below were run on Staphylococcus aureus (assay: Antibacterial activity against methicillin-resistant Staphylococcus aureus NRS4 measured after overnight incubation by broth double-dilution method). Conditions: not given.
Assay type: functional
Method in brief: as §1
For `CCCCCCn1sc2ccccc2c1=O`, the MIC was 3.9 µg/mL (≈ 16.6 µM).

Each compound was assayed on Staphylococcus aureus (assay: Antibacterial activity against methicillin-resistant Staphylococcus aureus NRS51 measured after overnight incubation by broth double-dilution method). Conditions: not given.
Assay type: functional
Method in brief: as §1
`CCCCCCn1sc2ccccc2c1=O` showed an MIC of 3.9 µg/mL (≈ 16.6 µM).

The compounds below were run on Staphylococcus aureus (assay: Antibacterial activity against methicillin-resistant Staphylococcus aureus NRS77 measured after overnight incubation by broth double-dilution method). Conditions: not given.
Assay type: functional
Method in brief: as §1
Work on `CCCCCCn1sc2ccccc2c1=O` yielded an MIC of 3.9 µg/mL (≈ 16.6 µM).

These compounds were tested on Staphylococcus aureus (assay: Antibacterial activity against methicillin-resistant Staphylococcus aureus S14 measured after overnight incubation by broth double-dilution method). Conditions: not given.
Assay type: functional
Method in brief: as §1
`CCCCCCn1sc2ccccc2c1=O` was tested, and the MIC was at most 0.25 µg/mL.

These compounds were tested on Staphylococcus aureus (assay: Antibacterial activity against methicillin-resistant Staphylococcus aureus S17 measured after overnight incubation by broth double-dilution method). Conditions: not given.
Assay type: functional
Method in brief: as §1
In the case of `CCCCCCn1sc2ccccc2c1=O`, the MIC is reported as 3.9 µg/mL (≈ 16.6 µM).

Each compound was assayed on Staphylococcus aureus (assay: Antibacterial activity against methicillin-resistant Staphylococcus aureus S22 measured after overnight incubation by broth double-dilution method). Conditions: not given.
Assay type: functional
Method in brief: as §1
With `CCCCCCn1sc2ccccc2c1=O` the MIC was 3.9 µg/mL (≈ 16.6 µM).

The compounds below were run on Staphylococcus aureus (assay: Antibacterial activity against methicillin-resistant Staphylococcus aureus S24 measured after overnight incubation by broth double-dilution method). Conditions: not given.
Assay type: functional
Method in brief: as §1
Compound `CCCCCCn1sc2ccccc2c1=O` has an MIC of 3.9 µg/mL (≈ 16.6 µM).

These compounds were tested on Staphylococcus aureus (assay: Antibacterial activity against methicillin-resistant Staphylococcus aureus USA100 measured after overnight incubation by broth double-dilution method). Conditions: not given.
Assay type: functional
Method in brief: as §1
For `CCCCCCn1sc2ccccc2c1=O`, the MIC was 7.8 µg/mL (≈ 33.1 µM).

These compounds were tested on Staphylococcus aureus (assay: Antibacterial activity against methicillin-resistant Staphylococcus aureus USA200 measured after overnight incubation by broth double-dilution method). Conditions: not given.
Assay type: functional
Method in brief: as §1
Work on `CCCCCCn1sc2ccccc2c1=O` yielded an MIC of 7.8 µg/mL (≈ 33.1 µM).

The compounds below were run on Staphylococcus aureus (assay: Antibacterial activity against methicillin-resistant Staphylococcus aureus USA300 measured after overnight incubation by broth double-dilution method). Conditions: not given.
Assay type: functional
Method in brief: as §1
Compound `CCCCCCn1sc2ccccc2c1=O` has an MIC of 3.9 µg/mL (≈ 16.6 µM).

The compounds below were run on Staphylococcus aureus (assay: Antibacterial activity against methicillin-resistant Staphylococcus aureus USA600 measured after overnight incubation by broth double-dilution method). Conditions: not given.
Assay type: functional
Method in brief: as §1
`CCCCCCn1sc2ccccc2c1=O` was tested, and the MIC was 7.8 µg/mL (≈ 33.1 µM).

Each compound was assayed on Staphylococcus epidermidis (assay: Antibacterial activity against Staphylococcus epidermidis ATCC 35984 measured after overnight incubation by broth double-dilution method). Conditions: RP62A.
Assay type: functional
Method in brief: (§2)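 MIC by broth double-dilution in Mueller-Hinton medium. Re-testing at the time-kill inoculum used 1×10^6 CFU/mL.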
For `CCCCCCn1sc2ccccc2c1=O`, the MIC was 2 µg/mL (≈ 8.5 µM).

Each compound was assayed on Enterococcus faecalis (assay: Antibacterial activity against Enterococcus faecalis ATCC 29212 measured after overnight incubation by broth double-dilution method). Conditions: not given.
Assay type: functional
Method in brief: as §2
`CCCCCCn1sc2ccccc2c1=O` showed an MIC of over 125 µg/mL.

The compounds below were run on Enterococcus faecalis (assay: Antibacterial activity against Enterococcus faecalis ATCC 49533 measured after overnight incubation by broth double-dilution method). Conditions: not given.
Assay type: functional
Method in brief: as §2
`CCCCCCn1sc2ccccc2c1=O` was tested, and the MIC was over 125 µg/mL.

The compounds below were run on Enterococcus faecium (assay: Antibacterial activity against Enterococcus faecium BM4105-RF measured after overnight incubation by broth double-dilution method). Conditions: not given.
Assay type: functional
Method in brief: as §1
With `CCCCCCn1sc2ccccc2c1=O` the MIC was 7.8 µg/mL (≈ 33.1 µM).

Each compound was assayed on Enterococcus (assay: Antibacterial activity against Vancomycin-resistant Enterococcus measured after overnight incubation by broth double-dilution method). Conditions: not given.
Assay type: functional
Method in brief: as §1
`CCCCCCn1sc2ccccc2c1=O` gave an MIC of 2 µg/mL (≈ 8.5 µM).

The compounds below were run on Listeria monocytogenes (assay: Antibacterial activity against Listeria monocytogenes ATCC 19115 measured after overnight incubation by broth double-dilution method). Conditions: not given.
Assay type: functional
Method in brief: as §2
With `CCCCCCn1sc2ccccc2c1=O` the MIC was 3.9 µg/mL (≈ 16.6 µM).

The compounds below were run on Mycolicibacterium smegmatis (assay: Antibacterial activity against Mycobacterium smegmatis MC2-155 measured after overnight incubation by broth double-dilution method). Conditions: str. MC2 155.
Assay type: functional
Method in brief: as §1
With `CCCCCCn1sc2ccccc2c1=O` the MIC was 2 µg/mL (≈ 8.5 µM).

These compounds were tested on Staphylococcus aureus (assay: Bacteriostatic activity against methicillin-resistant Staphylococcus aureus S22 at 0.5 times MIC measured up to 3 to 6 hrs by time kill analysis). Conditions: not given.
Assay type: functional
With `CCCCCCn1sc2ccccc2c1=O` the Activity was “Active”.

Each compound was assayed on Staphylococcus aureus (assay: Bacteriostatic activity against methicillin-resistant Staphylococcus aureus S22 at MIC measured up to 3 to 6 hrs by time kill analysis). Conditions: not given.
Assay type: functional
With `CCCCCCn1sc2ccccc2c1=O` the Activity was “Active”.

The compounds below were run on Staphylococcus aureus (assay: Bacteriostatic activity against methicillin-resistant Staphylococcus aureus S22 at 4 times MIC measured after 24 hrs by time kill analysis). Conditions: not given.
Assay type: functional
`CCCCCCn1sc2ccccc2c1=O` was tested, and the Activity was “Active”.

Each compound was assayed on Staphylococcus epidermidis RP62A (assay: Inhibition of thioredoxin reductase in Staphylococcus epidermidis ATCC 35984 assessed as induction of ROS production at 1 to 4 times MIC measured after 1 hr by DCFH-DA staining-based fluorescence microscopic analysis). Conditions: not given.
Method in brief: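 Untreated cells served as the negative control and 1 mM H2O2 as the positive control. Cells were stained with DCFH-DA (40 µg/mL) and ROS were visualized by fluorescence microscopy.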
In the case of `CCCCCCn1sc2ccccc2c1=O`, the Activity is reported as “Active”.

Each compound was assayed on Staphylococcus aureus (assay: Antibacterial activity against methicillin-resistant Staphylococcus aureus S22 using 1 10^6CFU/ml measured after overnight incubation by broth double-dilution method). Conditions: not given.
Assay type: functional
With `CCCCCCn1sc2ccccc2c1=O` the Activity was “Active”.
